What was measured:
[1] = Apparent terminal half life in Wistar rat at 5 mg/kg, po measured up to 24 hrs post dose by HPLC-MS/MS analysis; type: ADME, organism-based; conditions: in vivo, read-out: betat1/2(app) (converted)
How it was run: (§1)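 Male Wistar rats, n = 6 per group, given 1 mg/kg intravenously or 5 mg/kg intragastrically. Blood concentrations followed over 24 h. Non-compartmental analysis; values as median ± SD. Bioavailability from oral versus intravenous exposure.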

[2] = MRT (0 to infinity) in Wistar rat at 5 mg/kg, po measured up to 24 hrs post dose by HPLC-MS/MS analysis; type: ADME, organism-based; conditions: in vivo; how it was run: as §1
[3] = molecular target: T1, Proteinase-activated receptor 1 (Homo sapiens, UniProt P25116); test: Antagonist activity at human PAR1 expressed in HEK293 cells co-expressing Galpha15 assessed as inhibition of haTRAP-induced calcium mobilization preincubated for 15 mins followed by haTRAP addition by calcium-4 dye based FLIPR assay; type: functional, cell-based
T1 sequence (P25116 whole entry): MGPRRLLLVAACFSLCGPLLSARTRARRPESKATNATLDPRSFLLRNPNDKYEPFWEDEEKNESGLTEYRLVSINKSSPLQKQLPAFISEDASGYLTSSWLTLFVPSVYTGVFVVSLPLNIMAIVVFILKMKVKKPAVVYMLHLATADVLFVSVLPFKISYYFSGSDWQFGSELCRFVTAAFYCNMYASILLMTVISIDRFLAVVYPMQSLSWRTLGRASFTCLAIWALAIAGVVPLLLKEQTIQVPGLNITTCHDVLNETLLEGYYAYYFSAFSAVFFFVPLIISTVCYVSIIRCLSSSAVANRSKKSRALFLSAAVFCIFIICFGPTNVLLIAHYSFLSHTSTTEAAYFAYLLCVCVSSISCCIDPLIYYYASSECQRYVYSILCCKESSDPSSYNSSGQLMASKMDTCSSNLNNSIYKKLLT

[4] = system: Rattus norvegicus; test: Toxicity in Wistar rat assessed as body weight at 5 mg/kg, po measured up to 24 hrs post dose; type: organism-based; conditions: in vivo
[5] = Apparent volume of distribution in Wistar rat at 1 mg/kg, iv administered as bolus dose measured up to 24 hrs post dose by HPLC-MS/MS analysis; type: ADME, organism-based; conditions: in vivo, read-out: Vd(app); how it was run: as §1

## CC1CC[C@@H]2C(C)(C)[C@H](O)CC[C@@]2(C)[C@@H]1/C=C/c1ccc(-c2cccc(F)c2)cn1 (single isomer, unassigned)
[1]
  half-life: 3.1 h
[2]
  MRT inf: 5.6 h
[3]
  IC50: 1100 nM
[4]
  Activity: 224 g
[5]
  Vd: 5.7 L/kg
